Reference: ChEMBL document CHEMBL1125074, “Autoxidation of the serotonergic neurotoxin 5,7-dihydroxytryptamine” (J Med Chem, 1990)
Each block holds one compound with its values, some of them ahead of it.

Experiments:
[1] = Dissociation constant (pKa) was determined by spectrophotometric method; assay type: physicochemical
Method in brief: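 Compound (ca. 0.1 mM) first dissolved in phosphate buffer pH 2.2 (μ = 0.1); UV-visible spectrum recorded, then pH raised in ca. 0.5-unit steps to pH 10 with NaOH, spectrum taken at each step. pKa calculated from the pH-dependent shift in λmax of the two intense UV bands.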

Mus musculus = species on record: Mus musculus; assay: Compound was evaluated for lethal dose against mouse brain; assay type: toxicity, organism-based; conditions: in vivo
[2] = Compound was autooxidized for 2 hour at 37 degree Celsius in pH 7.4 Pseudo-first-order rate constant; assay type: ADME; conditions: pH 7.4, 2 h
Method in brief: (§1)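 5,7-DHT (0.5–1.0 mM) autoxidised at 37 °C in pH 7.4 phosphate buffer (μ = 0.2), with air vigorously bubbled through. Loss of 5,7-DHT was followed by HPLC peak area (reversed-phase RP-18; triethylamine/acetic acid mobile phase, pH 3.30; UV detection at 254 nm). The rate constant came from linear ln(peak area) vs time plots over the first 2 h.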

[3] = Compound was autooxidized for 2 hour at 37 degree Celsius in pH 7.4 phosphate buffer Pseudo-first-order rate constant; assay type: ADME; conditions: pH 7.4, 2 h; method in brief: as §1
[4] = Compound was autooxidized for 2 hour at 37 degree Celsius in pH 7.4 phosphate buffer pseudo-first-order rate constant 0.1 mM EDTA; assay type: ADME; conditions: pH 7.4, 2 h
[5] = Pseudo-first-order rate constant was determined in pH 7.4 phosphate buffer in presence 0.5 mM EDTA; assay type: ADME
[6] = Pseudo-first-order rate constant was determined in pH 7.4 phosphate buffer in presence 50 mM EDTA; assay type: ADME
[7] = Pseudo-first-order rate constant was determined in pH 7.4 phosphate buffer in presence 70 mM EDTA; assay type: ADME
[8] = Dissociation constant (pKa) was reported after potentiometric titration with 0.2 mM KOH; assay type: physicochemical
[9] = Half-life was reported for slow rate of autooxidation reaction; assay type: ADME
[10] = Half-life was reported for stability at pH 8; assay type: physicochemical; conditions: buffer

pKa [1]: 6.5
Structure (SMILES): NCCc1c[nH]c2c1C(=O)C(O)=C(C1=C(O)c3[nH]cc(CCN)c3C(=O)C1=O)C2=O

Structure (SMILES): NCCc1c[nH]c2c1C(=O)C(=O)C=C2O
pKa [1]: 5.6
LD50 (Mus musculus): 21 µg

Structure (SMILES): NCCc1c[nH]c2c(O)cc(O)cc12
K [2]: 0.046 min⁻¹
K [3]: 0.012 min⁻¹
K [4]: 0.012 min⁻¹
K [5]: 0.017 min⁻¹
K [6]: 0.014 min⁻¹
K [7]: 0.015 min⁻¹
pKa [8]: 4.8

Structure (SMILES): CC1(C)CC=CN1[O]
half-life [9]: 1 min
half-life [10]: 35 min
